Measured values: ChEMBL document CHEMBL4196006, “Aryl thiosemicarbazones for the treatment of trypanosomatidic infections” (Eur J Med Chem, 2018)
One block for each compound: values may come before it. Activity calls are given as the source filed them. The rule behind the calls is not given here.

Assays:
Trypanosoma brucei [1] = experiment: Antitrypanosomal activity against Trypanosoma brucei Lister 427 bloodstream form assessed as parasite growth inhibition at 50 uM after 72 hrs by SYBR Green assay relative to control; assay type: functional
Leishmania infantum [2] = experiment: Antileishmanial activity against Leishmania infantum amastigote form assessed as parasite growth inhibition at 50 uM after 72 hrs by steady-Glo reagent based assay relative to control; assay type: functional; conditions: read-out: GI
Summary of the method: (§1)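 Intramacrophage L. infantum amastigotes in THP-1-derived macrophages, tested at 50 μM or in dose-response. Plates held 72 h at 37 °C, 5% CO2. Medium was replaced by PBS, macrophages lysed, and parasites read by Steady-Glo luminescence. High-content imaging gave host cell number, infection ratio (infected/total cells) and parasites per infected cell. Values are means of at least two independent experiments.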

Trypanosoma cruzi = experiment: Antitrypanosomal activity against Trypanosoma cruzi amastigote form infected in human U2OS cells assessed as parasite growth inhibition at 50 uM after 72 hrs relative to control; assay type: functional; conditions: read-out: GI
Summary of the method: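 U2OS monolayers grown for 24 h, then infected with tissue-derived trypomastigotes of T. cruzi Y strain. Compounds were added 24 h after infection at 50 μM (single-point) or in dose-response, with 72 h exposure. Plates were fixed, stained and analysed by high-content imaging; activity was normalized to infected and non-infected controls. Means of at least two experiments; benznidazole as reference.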

Trypanosoma brucei [3] = experiment: Antitrypanosomal activity against Trypanosoma brucei Lister 427 bloodstream form at 10 uM after 72 hrs by resazurin dye-based assay relative to control; assay type: functional
Trypanosoma brucei [4] = experiment: Potentiation of methotrexate-induced antitrypanosomal activity against Trypanosoma brucei Lister 427 bloodstream form at 10 uM after 72 hrs by resazurin dye-based assay relative to control; assay type: functional
CYP1A2 = molecular target: T1, CYP1A2 (Homo sapiens, UniProt P05177); experiment: Inhibition of human microsomal CYP1A2 expressed in baculovirus infected BTI-TN-5B1-4 cells at 10 uM incubated for 30 mins by luciferase assay relative to control; assay type: ADME
T1 sequence (P05177 whole entry): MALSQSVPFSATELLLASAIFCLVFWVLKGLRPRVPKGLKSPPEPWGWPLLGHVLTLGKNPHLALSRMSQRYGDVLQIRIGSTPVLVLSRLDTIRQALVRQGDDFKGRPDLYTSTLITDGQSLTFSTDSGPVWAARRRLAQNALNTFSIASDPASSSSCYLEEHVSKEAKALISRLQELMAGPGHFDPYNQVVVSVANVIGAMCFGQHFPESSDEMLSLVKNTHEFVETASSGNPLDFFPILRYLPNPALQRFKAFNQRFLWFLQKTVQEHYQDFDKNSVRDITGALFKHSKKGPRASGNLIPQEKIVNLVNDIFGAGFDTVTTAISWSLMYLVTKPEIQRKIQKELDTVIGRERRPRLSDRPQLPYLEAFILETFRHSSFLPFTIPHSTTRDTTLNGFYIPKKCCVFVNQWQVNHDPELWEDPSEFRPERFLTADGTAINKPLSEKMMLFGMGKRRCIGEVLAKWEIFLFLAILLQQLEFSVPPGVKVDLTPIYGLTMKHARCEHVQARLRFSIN
Summary of the method: (§2)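 CYP1A2, 2C9, 2C19, 2D6 and 3A4 in microsomes from baculovirus-infected insect cells, each with a P450-Glo luminogenic substrate. Inhibition read as loss of light; single-point at 10 μM, triplicate.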

Trypanosoma brucei [5] = experiment: Potentiation of methotrexate-induced antitrypanosomal activity against Trypanosoma brucei Lister 427 bloodstream form at 10 uM after 72 hrs by resazurin dye-based assay; assay type: functional
hERG (KCNH2) = hERG (KCNH2) (Homo sapiens, UniProt Q12809); experiment: Inhibition of human ERG at 10 uM incubated for 2 hrs by fluorescence polarisation assay relative to control
hERG (KCNH2), sequence (Q12809 whole entry): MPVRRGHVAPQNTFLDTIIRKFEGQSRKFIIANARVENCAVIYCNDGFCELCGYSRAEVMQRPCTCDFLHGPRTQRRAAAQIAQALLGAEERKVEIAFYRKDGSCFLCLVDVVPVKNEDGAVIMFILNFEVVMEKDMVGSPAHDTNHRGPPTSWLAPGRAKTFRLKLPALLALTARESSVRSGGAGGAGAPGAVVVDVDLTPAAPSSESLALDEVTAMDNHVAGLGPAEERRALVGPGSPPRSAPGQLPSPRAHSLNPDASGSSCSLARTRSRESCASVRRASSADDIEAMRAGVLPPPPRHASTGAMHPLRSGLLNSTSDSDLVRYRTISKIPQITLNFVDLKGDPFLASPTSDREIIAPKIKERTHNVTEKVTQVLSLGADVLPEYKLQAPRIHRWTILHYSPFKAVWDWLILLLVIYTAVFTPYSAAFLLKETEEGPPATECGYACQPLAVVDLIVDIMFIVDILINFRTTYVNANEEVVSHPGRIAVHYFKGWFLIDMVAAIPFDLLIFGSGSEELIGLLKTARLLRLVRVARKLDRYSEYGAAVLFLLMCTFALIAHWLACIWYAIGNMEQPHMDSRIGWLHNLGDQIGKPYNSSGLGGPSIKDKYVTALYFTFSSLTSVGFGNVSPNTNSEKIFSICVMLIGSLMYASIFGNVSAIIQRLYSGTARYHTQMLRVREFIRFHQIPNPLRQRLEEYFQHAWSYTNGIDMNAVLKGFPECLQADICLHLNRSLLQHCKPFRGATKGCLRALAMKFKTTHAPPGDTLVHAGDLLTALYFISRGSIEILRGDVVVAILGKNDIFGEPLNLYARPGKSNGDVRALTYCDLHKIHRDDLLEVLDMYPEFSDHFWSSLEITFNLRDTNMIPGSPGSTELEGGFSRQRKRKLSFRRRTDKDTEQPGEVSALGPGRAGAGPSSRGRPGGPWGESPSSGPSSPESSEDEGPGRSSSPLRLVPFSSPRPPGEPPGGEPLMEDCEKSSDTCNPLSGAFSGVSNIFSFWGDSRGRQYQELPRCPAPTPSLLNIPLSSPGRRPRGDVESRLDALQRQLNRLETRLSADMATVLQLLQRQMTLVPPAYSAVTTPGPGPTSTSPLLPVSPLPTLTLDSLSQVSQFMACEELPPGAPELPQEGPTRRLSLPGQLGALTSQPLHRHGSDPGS

CYP2C9 = CYP2C9 (Homo sapiens, UniProt P11712); experiment: Inhibition of human microsomal CYP2C9 expressed in baculovirus infected BTI-TN-5B1-4 cells at 10 uM incubated for 30 mins by luciferase assay relative to control; assay type: ADME; summary of the method: as §2
CYP2C9, sequence (P11712 whole entry): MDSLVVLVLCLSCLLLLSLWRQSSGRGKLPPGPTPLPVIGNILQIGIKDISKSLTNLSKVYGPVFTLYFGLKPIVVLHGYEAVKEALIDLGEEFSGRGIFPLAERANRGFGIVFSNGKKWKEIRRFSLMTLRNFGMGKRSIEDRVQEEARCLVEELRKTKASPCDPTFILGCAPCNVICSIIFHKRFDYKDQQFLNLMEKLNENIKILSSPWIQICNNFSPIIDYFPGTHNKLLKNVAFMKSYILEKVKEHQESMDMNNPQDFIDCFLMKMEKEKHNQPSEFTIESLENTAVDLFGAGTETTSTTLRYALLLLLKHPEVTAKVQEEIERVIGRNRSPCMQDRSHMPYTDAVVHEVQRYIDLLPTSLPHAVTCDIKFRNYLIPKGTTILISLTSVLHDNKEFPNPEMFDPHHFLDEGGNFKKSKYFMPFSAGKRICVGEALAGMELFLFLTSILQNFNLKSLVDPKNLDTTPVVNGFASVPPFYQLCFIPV

CYP2C19 = CYP2C19 (Homo sapiens, UniProt P33261); experiment: Inhibition of human microsomal CYP2C19 expressed in baculovirus infected BTI-TN-5B1-4 cells at 10 uM incubated for 30 mins by luciferase assay relative to control; assay type: ADME; summary of the method: as §2
CYP2C19, sequence (P33261 whole entry): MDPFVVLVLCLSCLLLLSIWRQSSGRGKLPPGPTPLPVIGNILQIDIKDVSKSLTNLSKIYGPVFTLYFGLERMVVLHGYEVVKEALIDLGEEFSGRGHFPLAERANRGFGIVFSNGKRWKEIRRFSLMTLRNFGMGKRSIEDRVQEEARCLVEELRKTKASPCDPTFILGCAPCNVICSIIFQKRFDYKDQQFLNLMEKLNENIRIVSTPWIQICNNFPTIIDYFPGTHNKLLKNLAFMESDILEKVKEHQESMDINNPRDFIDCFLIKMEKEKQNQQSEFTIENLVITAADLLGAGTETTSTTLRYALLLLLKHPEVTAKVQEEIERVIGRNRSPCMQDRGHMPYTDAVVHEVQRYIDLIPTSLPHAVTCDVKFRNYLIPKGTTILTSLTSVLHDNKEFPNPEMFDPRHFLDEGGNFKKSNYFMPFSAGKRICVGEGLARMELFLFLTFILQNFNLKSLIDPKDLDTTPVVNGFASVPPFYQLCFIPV

CYP2D6 = CYP2D6 (Homo sapiens, UniProt P10635); experiment: Inhibition of human microsomal CYP2D6 expressed in baculovirus infected BTI-TN-5B1-4 cells at 10 uM incubated for 30 mins by luciferase assay relative to control; assay type: ADME; summary of the method: as §2
CYP2D6, sequence (P10635 whole entry): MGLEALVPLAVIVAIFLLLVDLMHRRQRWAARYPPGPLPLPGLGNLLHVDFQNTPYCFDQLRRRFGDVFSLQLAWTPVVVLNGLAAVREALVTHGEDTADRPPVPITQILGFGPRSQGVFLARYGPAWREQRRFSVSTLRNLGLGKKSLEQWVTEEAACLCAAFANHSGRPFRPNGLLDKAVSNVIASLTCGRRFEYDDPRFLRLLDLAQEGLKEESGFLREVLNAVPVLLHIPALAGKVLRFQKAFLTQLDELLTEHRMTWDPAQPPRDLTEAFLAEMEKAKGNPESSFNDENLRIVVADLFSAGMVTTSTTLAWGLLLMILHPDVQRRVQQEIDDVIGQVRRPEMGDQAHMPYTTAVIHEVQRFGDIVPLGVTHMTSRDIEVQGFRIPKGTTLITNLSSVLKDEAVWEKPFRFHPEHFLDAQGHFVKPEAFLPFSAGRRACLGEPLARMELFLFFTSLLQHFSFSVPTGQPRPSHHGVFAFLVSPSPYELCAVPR

CYP3A4 = CYP3A4 (Homo sapiens, UniProt P08684); experiment: Inhibition of human microsomal CYP3A4 expressed in baculovirus infected BTI-TN-5B1-4 cells at 10 uM incubated for 30 mins by luciferase assay relative to control; assay type: ADME; summary of the method: as §2
CYP3A4, sequence (P08684 whole entry): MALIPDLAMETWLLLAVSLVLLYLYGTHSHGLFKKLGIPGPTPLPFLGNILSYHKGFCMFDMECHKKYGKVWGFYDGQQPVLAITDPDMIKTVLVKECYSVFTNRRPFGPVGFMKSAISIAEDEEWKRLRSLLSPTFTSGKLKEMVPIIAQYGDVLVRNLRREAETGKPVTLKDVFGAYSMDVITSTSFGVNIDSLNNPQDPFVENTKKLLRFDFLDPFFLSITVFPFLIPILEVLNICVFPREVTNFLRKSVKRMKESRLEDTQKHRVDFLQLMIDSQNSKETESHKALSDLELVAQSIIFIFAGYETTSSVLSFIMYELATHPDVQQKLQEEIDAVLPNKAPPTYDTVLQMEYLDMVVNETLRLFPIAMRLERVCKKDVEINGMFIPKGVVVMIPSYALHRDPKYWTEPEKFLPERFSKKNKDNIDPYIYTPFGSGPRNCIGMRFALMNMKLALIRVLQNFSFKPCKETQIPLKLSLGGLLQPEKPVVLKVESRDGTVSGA

Aurora kinase B = Aurora kinase B (Homo sapiens, UniProt Q96GD4); experiment: Inhibition of recombinant full-length human aurora B kinase expressed in baculovirus system at 10 uM using MBP as substrate incubated for 45 mins by ADP-glo kinase assay; conditions: probe MBP
Aurora kinase B, sequence (Q96GD4 whole entry): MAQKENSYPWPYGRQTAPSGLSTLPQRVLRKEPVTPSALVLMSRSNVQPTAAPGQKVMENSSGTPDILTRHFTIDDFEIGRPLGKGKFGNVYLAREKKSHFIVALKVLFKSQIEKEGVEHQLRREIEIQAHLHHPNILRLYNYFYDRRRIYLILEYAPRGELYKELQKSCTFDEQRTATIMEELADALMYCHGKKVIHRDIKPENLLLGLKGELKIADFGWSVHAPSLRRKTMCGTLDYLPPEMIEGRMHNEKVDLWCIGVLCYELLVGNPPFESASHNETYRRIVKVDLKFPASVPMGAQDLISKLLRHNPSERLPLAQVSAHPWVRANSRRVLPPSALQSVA
Summary of the method: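 Aurora B activity measured as ADP formation via coupled luciferase ADP-Glo luminescence; single-point at 10 μM, triplicate.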

[6] = Cytotoxicity against human 786-O cells assessed as inhibition of mitochondrial viability at 10 uM after 6 hrs by CMXRos staining based assay relative to control; assay type: cell-based, 786-0; conditions: read-out: INH
Summary of the method: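 Mitochondrial toxicity monitored by MitoTracker Red CMXRos uptake and high-content imaging; compound at 10 μM, triplicate.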

[7] = Cytotoxicity against human THP1 cells assessed as viable cells at 100 uM after 72 hrs by MTT assay relative to control; assay type: cell-based, THP-1; conditions: read-out: Activity
Summary of the method: (§3)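 THP-1-derived macrophages exposed to compounds for 72 h, tested at 100 μM or in dose-response; viability read by MTT colorimetric assay.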

[8] = Cytotoxicity against human U2OS cells assessed as viable cells at 50 uM after 72 hrs by MTT assay relative to control; assay type: cell-based; conditions: read-out: Activity
[9] = molecular target: T2, Pteridine reductase, putative (Trypanosoma brucei) (UniProt Q581W1); experiment: Inhibition of Trypanosoma brucei PTR1 at 50 uM using H2B as substrate in presence of NADPH by photometric analysis relative to control
T2 sequence (whole entry): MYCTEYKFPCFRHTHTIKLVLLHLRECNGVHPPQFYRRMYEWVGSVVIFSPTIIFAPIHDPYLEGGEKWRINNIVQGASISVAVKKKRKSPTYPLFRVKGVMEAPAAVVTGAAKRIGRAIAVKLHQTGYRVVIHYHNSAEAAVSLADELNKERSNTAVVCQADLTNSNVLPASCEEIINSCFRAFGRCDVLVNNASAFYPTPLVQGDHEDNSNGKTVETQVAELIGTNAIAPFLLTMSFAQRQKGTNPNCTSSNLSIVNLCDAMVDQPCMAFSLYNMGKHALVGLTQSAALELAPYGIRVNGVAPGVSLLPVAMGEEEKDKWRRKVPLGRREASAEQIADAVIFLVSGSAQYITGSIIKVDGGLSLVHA

[10] = molecular target: T3, Pteridine reductase 1 (Leishmania major) (UniProt Q01782); experiment: Inhibition of Leishmania major PTR1 at 50 uM using H2B as substrate in presence of NADPH by photometric analysis relative to control
T3 sequence (whole entry): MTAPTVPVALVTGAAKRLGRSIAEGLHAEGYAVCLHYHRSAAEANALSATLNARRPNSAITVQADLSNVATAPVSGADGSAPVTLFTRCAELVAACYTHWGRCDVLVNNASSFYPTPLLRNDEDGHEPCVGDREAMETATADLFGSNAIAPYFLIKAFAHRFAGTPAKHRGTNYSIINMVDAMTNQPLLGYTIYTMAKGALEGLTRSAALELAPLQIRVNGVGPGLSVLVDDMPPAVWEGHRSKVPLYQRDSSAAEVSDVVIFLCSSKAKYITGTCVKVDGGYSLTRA

A549 = experiment: Cytotoxicity against human A549 cells assessed as growth inhibition at 10 uM after 48 hrs by CellTiter-Glo assay relative to control; values are per cent of control; conditions: a549, 48 h, 10 µM
[11] = Cytotoxicity against human WI38 cells assessed as growth inhibition at 10 uM after 48 hrs by CellTiter-Glo assay relative to control; values are per cent of control; conditions: WI38 cells
Leishmania infantum [12] = experiment: Antileishmanial activity against Leishmania infantum amastigote form after 72 hrs by steady-Glo reagent based assay; assay type: functional, organism-based; summary of the method: as §1
[13] = Cytotoxicity against human THP1 cells assessed as decrease in viable cells after 72 hrs by MTT assay; assay type: cell-based, THP-1; conditions: THP1 cells; summary of the method: as §3
Cytochrome P450 2C9 = Cytochrome P450 2C9 (Homo sapiens, UniProt P11712); experiment: Inhibition of human microsomal CYP2C9 expressed in baculovirus infected BTI-TN-5B1-4 cells incubated for 30 mins by luciferase assay
Cytochrome P450 2C9, sequence (P11712 whole entry): as the sequence (P11712 whole entry) above

Leishmania infantum [14] = experiment: Antileishmanial activity against Leishmania infantum amastigote form; assay type: functional, organism-based; summary of the method: as §1
[15] = Cytotoxicity against human U2OS cells assessed as decrease in viable cells after 72 hrs by cell number count in anti-T. cruzi high content imaging assay; conditions: U2OS cells

- inhibition at 0.5 h, 10 µM (CYP1A2): 61.6%
- inhibition at 0.5 h, 10 µM (CYP2C9): -4.92%
- inhibition at 0.5 h, 10 µM (CYP2C19): -40.6%
- inhibition at 0.5 h, 10 µM (CYP2D6): -2.93%
- inhibition at 0.5 h, 10 µM (CYP3A4): -13.9%
- inhibition at 0.75 h, 10 µM (Aurora kinase B): -22.8%
- inhibition [9]: 14.8%
- inhibition [10]: 10.6%
SMILES: NC(=S)N/N=C/c1ccccc1[N+](=O)[O-]
- growth inhibition (GI) (Trypanosoma brucei [1]): inactive
- inhibition of growth at 50 µM (Leishmania infantum [2]): 30.6%
- inhibition of growth at 50 µM (Trypanosoma cruzi): 27.4%
- Activity (Trypanosoma brucei [3]): 1.5%
- Activity (Trypanosoma brucei [4]): 29.17%
- PF (Trypanosoma brucei [5]): 1.13
- inhibition at 2 h, 10 µM (hERG (KCNH2)): -1.03%
- cytotoxicity at 6 h, 10 µM [6]: -3.98%
- viability at 72 h, 100 µM [7]: 59.7%
- viability at 72 h, 50 µM [8]: 20.4%
- cell growth (% of control) (A549): 158.95%
- cell growth (% of control) at 48 h, 10 µM [11]: 120%

- EC50 (Leishmania infantum [12]): 2.51 to 2.8 µM
- IC50 (Cytochrome P450 2C9): > 100 µM
- EC50 (Leishmania infantum [14]): 1.29 µM
SMILES: CCCCCCCCCCCCCCCCOP(=O)([O-])OCC[N+](C)(C)C [MILTEFOSINE]
- CC50 at 72 h [13]: 15 µM
- CC50 at 72 h [15]: 11.5 µM

SMILES: N=C(N)c1ccc(OCCCCCOc2ccc(C(=N)N)cc2)cc1 [PENTAMIDINE]
- CC50 at 72 h [13]: 10 µM
